# Screening data from PubChem BioAssay.
# Only some compounds are listed: those with a hit (about 2.3% of all), similar ones and a draw of the others.
# SKN-1 inh: blocks SKN-1 activity in C. elegans; inhibition, % at 21.8 µM; C. elegans VP596 Pgst-4::GFP/RFP ratio, acrylamide-induced, 24 h; actives 0.49% (n = 360,000);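 active = interference check ratio from 0.5 to 1.5 plus GFP to RFP signal ratio inhibition reaching or exceeding a fixed threshold, cut at about 30% in these data, passing the limit was not always enough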
# MT1-MMP act inh: blocks activation of human MT1-MMP | AID 651647 | actives 0.061% (n = 360,000) | HT1080 RFP-PRO-GFP cells, GFP/RFP ratio fluorescence, overnight; percent of plate control window, DMSO zero | GFP/RFP ratio change, % at 20 µM;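 active = GFP/RFP ratio change of at least 30% with cell ATP level not reduced by more than half and red fluorescence within 50% of control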
#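 Assay system: HT1080 RFP-PRO-GFP cells. Benchmarks: DMSO vehicle wells and RFP-L50D-GFP reporter cell wells. Times: overnight cell settling, then overnight compound exposure, 37 °C, 5% CO2. Compound: 20 µM single dose, 1% DMSO. Read-out basis: GFP/RFP fluorescence ratio.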
# ATG4B inh: inhibitors of human ATG4B cysteine protease; actives 0.51% (n = 340,000); Q9Y4P1; ATG4B cleavage of LC3-PLA2, NBD-HPC fluorescence, 1 h; AID 504462; inhibition, % at 8.33 µM; in the data active = inhibition above about 40%
# Target sequence (Q9Y4P1 whole entry, looked up): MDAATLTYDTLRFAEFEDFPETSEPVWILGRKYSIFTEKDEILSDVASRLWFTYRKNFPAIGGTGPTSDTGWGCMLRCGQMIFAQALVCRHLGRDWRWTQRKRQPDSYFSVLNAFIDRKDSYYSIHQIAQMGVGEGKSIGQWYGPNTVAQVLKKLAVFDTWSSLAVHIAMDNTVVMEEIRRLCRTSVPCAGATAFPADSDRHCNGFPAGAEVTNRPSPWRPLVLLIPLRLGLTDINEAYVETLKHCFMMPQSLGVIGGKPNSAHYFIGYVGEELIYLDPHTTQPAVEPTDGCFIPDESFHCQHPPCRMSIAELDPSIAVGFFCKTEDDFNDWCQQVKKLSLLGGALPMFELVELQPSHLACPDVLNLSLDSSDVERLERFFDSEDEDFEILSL
# MPTP inh: inhibitors of mitochondrial permeability transition pore | isolated mouse mitochondria, Ca2+ swelling absorbance, 30 min | inhibition, % at 10 µM | actives 1.4% (n = 360,000);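 active = inhibition of 50% or more, scaled per plate between neutral and stimulator controls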;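 also: 0% = DMSO wells given calcium and 100% = 1 mM EGTA wells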
# MPTP counter: mitochondrial membrane potential, counter-screen; AID 624504; actives 78% (n = 5,000); inhibition, % at 10 µM; isolated mitochondria, Rhodamine 123 fluorescence; shares compounds with MPTP inh; in the data active = inhibition above about 22%;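 also: 0% = DMSO vehicle and 100% = positive control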
# MPTP abs DR: dose response confirmation of mitochondrial permeability transition pore inhibitors; IC50, µM; shares compounds with MPTP inh; isolated mitochondria swelling, absorbance; actives 58% (n = 780); AID 651561; in the data active = IC50 below about 20 µM
# MPTP counter DR: counter-screen for mitochondrial permeability transition pore inhibitors, dose response; shares compounds with MPTP inh; isolated mitochondria counterscreen, fluorescence read-out; IC50, µM; actives 49% (n = 780); in the data active = IC50 below about 80 µM
# Active calls of the source: *; i = inactive; / = not tested or not shown.
SMILES,SKN-1 inh,MT1-MMP act inh,ATG4B inh,MPTP inh,MPTP counter,others
COc1ccc(CN(C)c2ccc(S(=O)(=O)N3CCN(C)CC3)cc2[N+](=O)[O-])cc1OC,-12.4,14.9,-15.0,97.0*,99.0*,
COc1ccc(CCNc2cc(N3CCN(C(=O)c4ccccc4F)CC3)ccc2[N+](=O)[O-])cc1OC,12.6,-1.2,-9.9,40.5,/,
COc1ccc(-c2nnc(CSc3nnc(-c4ccncc4)n3C3CCCCC3)o2)cc1OC,5.7,4.1,-4.4,4.6,/,
CSCCC(NC(N)=O)C(=O)Nc1ccc(F)c(Cl)c1 (stereo unspecified),4.4,1.9,-5.5,64.3*,80.2*,
Cc1ccc([N+](=O)[O-])cc1NC(=O)CN1CCC(C)CC1,24.0,3.7,-1.0,-0.8,/,
O=C(Nc1cccc(-c2cccc(Cl)c2)c1)C1CCN(Cc2nccs2)CC1,8.3,-3.3,/,2.1,/,
CC1CCN(c2c([N+](=O)[O-])c(=O)oc3ccccc23)CC1,-2.7,-2.0,-3.2,5.2,/,
COc1ccc(NC(=S)Nc2cccc([N+](=O)[O-])c2)cc1,-7.4,6.1,9.8,84.7*,86.7*,
CCOC(=O)C1CCCN(S(=O)(=O)c2ccc(S(=O)(=O)N(CC)CC)cc2)C1 (stereo unspecified),-4.0,-3.2,-4.6,96.7*,102.3*,
CC(=O)Nc1ccc(C23CC4CC(CC(C4)C2)C3)cc1,5.6,-4.9,-1.1,0.9,/,
CCCc1nnc(NC(=O)C23CC4CC(CC(C4)C2)C3)s1,-5.4,-8.6,-1.3,-1.2,/,
Fc1ccc2[nH]c3c(N4CCc5ccccc5C4)ncnc3c2c1,11.9,2.8,33.5,88.8*,82.9*,
O=[N+]([O-])c1cc(Br)cc(/C=N/n2cnnc2)c1O,-0.6,-1.0,2.2,-0.5,/,
Cn1nc(C(F)(F)F)c2cc(C(=O)Nc3ccc(F)cc3)sc21,16.7,4.2,-2.5,26.4,/,
Cc1c(C(C)C)c(=O)n(-c2ccc(S(=O)(=O)NC3CCCCC3)cc2)n1C,5.1,3.2,9.8,32.7,/,
Cc1ccc(CNC(=O)CCc2c(C)nn(-c3ccc(N4CCOCC4)nn3)c2C)cc1,4.1,-0.9,2.7,-0.9,/,
Cc1cccc(C(=O)NCC(=O)NCC2COc3ccccc3O2)c1 (stereo unspecified),7.0,1.4,-3.5,-0.5,/,
COc1cccc(NC(=O)NC2(C(F)(F)F)Oc3ccccc3O2)c1,27.0,-2.0,1.9,96.7*,83.4*,
NC(CCCCCP(=O)(c1ccccc1)c1ccccc1)C(=O)O (stereo unspecified),/,/,4.0,/,/,
COc1ccc(C)cc1S(=O)(=O)N(C)CC(=O)N1CCCC1,6.9,-0.2,2.1,-0.5,/,
COc1ccccc1CNc1nc(NCc2ccccc2)nc2ccsc12,9.5,18.2,/,74.1*,95.2*,
C/C(=N\OCc1ccccc1C#N)c1cc2ccccc2o1,-1.4,1.3,-5.7,-1.1,/,
COCc1cc(C)nc(OCC(=O)N/N=C/c2ccc(C)o2)c1C#N,10.9,-3.6,6.0,3.1,/,
c1ccc(CNc2nc(-c3cccs3)nc3ccccc23)cc1,30.8,6.0,3.0,50.6*,57.6*,
CC(C)(C)C(=O)NC(=S)NNC(=O)C(c1ccccc1)c1ccccc1,-0.9,-9.2,3.0,92.2*,-8.0,
SMILES,SKN-1 inh,MT1-MMP act inh,ATG4B inh,MPTP inh,MPTP counter,others
CC(C)(C)c1cc(CCC(=O)NNC(=S)NC(=O)c2ccccc2)cc(C(C)(C)C)c1O,10.6,-15.2,3.1,80.3*,12.8,
CCCn1nc(C(=O)NNC(=O)CCCOc2ccc(C)cc2)c2ccccc2c1=O,-4.3,0.9,-2.5,1.9,/,
Cc1cc(NC(=O)c2ccc(Cl)cc2Cl)no1,7.4,9.3,2.8,-0.3,/,
O=C(CNc1cccc(S(=O)(=O)N2CCCC2)c1)Nc1ccc(C(F)(F)F)cc1,5.1,10.5,-16.6,51.8*,85.2*,
Cc1ccc2sc(NC(=O)c3ccc(N4C(=O)CCC4=O)cc3)nc2c1C,-3.4,4.2,-7.3,-0.1,/,
CCC(C)NC(=O)C1CCN(S(=O)(=O)c2cc([N+](=O)[O-])ccc2Cl)CC1 (stereo unspecified),-6.9,0.1,-4.8,0.9,/,
CCOCCc1c(O)nc(SCC(=O)N2CCOCC2)[nH]c1=O,-2.7,-4.0,-7.1,-0.4,/,
CCC(=O)Nc1cc2c3c(c1)CCN3C(=O)CC2,3.7,-0.5,7.6,-0.6,/,
CCCc1nc(SC2CCCC2)c2c(=O)n(C)c(=O)n(C)c2n1,-10.9,-3.6,-2.6,71.8*,4.3,MPTP abs DR=i;MPTP counter DR=70.1*
O=S1(=O)c2cccc3cccc(c23)N1Cc1nnc(-c2ccccc2Br)o1,1.5,-2.8,-7.0,76.2*,47.2*,
Cc1ccc2c([N+](=O)[O-])cccc2n1,-3.3,-2.8,7.3,-0.9,/,
N#Cc1c(-c2ccc(Cl)cc2)n(O)c2ccccc12,20.3,2.8,8.0,95.6*,99.6*,
O=C(Nc1cccc(C(F)(F)F)c1)C(Sc1ncnc2ccccc12)c1ccccc1 (stereo unspecified),8.0,-10.4,-19.1,60.2*,68.1*,
Cc1ccc(Nc2nc(OC(C(F)(F)F)C(F)(F)F)nc(N3CCOCC3)n2)cc1,-10.7,-31.5,-0.3,71.7*,1.0,MPTP abs DR=>100;MPTP counter DR=>80
CCOc1cc(S(=O)(=O)NCCCN2CCOCC2)ccc1F,5.1,-1.1,-4.6,-0.2,/,
COc1ccccc1CNc1nc(NCc2cccc(OC)c2OC)c2sccc2n1,2.2,5.6,/,51.4*,94.7*,
O=C(NC(NC(=S)Nc1ccc(Cl)c(Cl)c1)C(Cl)(Cl)Cl)c1ccco1 (stereo unspecified),4.9,-2.0,21.4,99.8*,99.9*,
Cc1cc2c(NC(=O)Nc3ccc(C(C)(C)C)cc3)cccc2nn1,-6.5,5.3,5.7,85.3*,81.2*,
Cc1cc(Cl)ccc1OCCCC(=O)NCCN1C(=O)S/C(=C\c2cccnc2)C1=O,14.0,-3.7,-16.5,4.9,/,
O=C(Nc1ccc(C(=O)OC[C@@H]2CCCN3CCCC[C@H]23)cc1)c1cccc(Br)c1,-5.9,1.9,-2.4,70.3*,-6.8,MPTP abs DR=13.5*;MPTP counter DR=47.2*
Cn1nc(C(F)(F)F)c2cc(C(=O)Nc3ccc(F)c(Cl)c3)sc21,-5.1,0.7,0.8,88.7*,76.2*,
CCOc1ccc(C(=O)NCCc2ccc3c(c2)OCCO3)cc1,4.5,4.4,11.1,0.2,/,
CCOC(=O)c1sc(NC(=O)c2cccs2)cc1C,5.6,-0.9,-2.0,-1.0,/,
COC(=O)c1ccc(NC(=O)Nc2cccc(F)c2)cc1,10.6,-4.1,-10.2,85.4*,86.8*,
COc1cc(NC(=O)c2cc(Cl)ccc2Cl)ccc1-c1cc2ccccc2oc1=O,10.5,5.8,6.8,0.7,/,
